Measurements: ChEMBL document CHEMBL1130979, “Synthesis, X-ray crystal structure, and biological activity of FR186054, a novel, potent, orally active inhibitor of acyl-CoA:cholesterol O-acyltransferase (ACAT) bearing a pyrazole ring” (Bioorg Med Chem Lett, 1998)

Columns and labels:
Format in all cases: functional
[1] = tested on: Rattus norvegicus; assay: Hypocholesterolemic activity by administration of gavage in PEG400 as a vehicle in cholesterol-fed rats.; conditions: po
In short: (§1)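 Male rats (n = 4) made hypercholesterolemic on diet with 1% cholesterol and 0.5% cholic acid for 2 days. Compound then dissolved in PEG400 and given orally by gavage once daily in the evening for 3 days, cholesterol-enriched diet continued. Plasma total cholesterol measured; ED50 = dose lowering plasma total cholesterol by 50% of control.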

[2] = tested on: Rattus norvegicus; assay: Hypocholesterolemic activity to reduce plasma total cholesterol level by 50% after dietary administration in cholesterol-fed rats; conditions: feed or water
In short: (§2)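 Male rats (n = 4) received compound admixed in diet supplemented with 1% cholesterol and 0.5% cholic acid for 7 days. Plasma total cholesterol then measured, percent change vs control calculated. Reported as percent reduction at the dose given or as ED50 (dose lowering total cholesterol by 50%). Significance by unpaired two-tailed Student's t-test.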

[3] = tested on: Rattus norvegicus; assay: Percent reduction in total cholesterol at less than 0.1 mg/kg dose; in short: as §2
[4] = tested on: Rattus norvegicus; assay: Hypocholesterolemic activity by administration of gavage in PEG400 as a vehicle in cholesterol-fed rats; conditions: po; in short: as §1
[5] = tested on: Rattus norvegicus; assay: Percent reduction in total cholesterol at greater than 1 mg/kg dose; in short: as §2

Structure (SMILES)	ED50 [1] [mg/kg]	ED50 [2] [mg/kg]	Reduction [3] [%]	ED50 [4] [mg/kg]	Reduction [5] [%]
CSc1cc(C)nc(SC)c1NC(=O)N(Cc1ccccc1)Cc1cccc(-c2cc[nH]n2)c1	0.44	0.046	–	–	–
CSc1cc(C)nc(SC)c1NC(=O)N(Cc1ccc(N(C)C)cc1)Cc1cccc(-c2cc[nH]n2)c1	–	< 0.1	61	–	–
O=C(Nc1c(F)cc(F)cc1F)N(Cc1ccccc1)Cc1cccc(-c2cc[nH]n2)c1	–	0.096	–	8.6	–
CSc1cc(C)nc(SC)c1NC(=O)N(Cc1ccc(F)cc1)Cc1cccc(-c2cc[nH]n2)c1	–	< 0.1	66	–	–
Cc1cc(C)c(NC(=O)N(Cc2ccccc2)Cc2cccc(-c3cc[nH]n3)c2)c(C)c1	–	> 1	–	–	36
COc1ccc(CN(Cc2cccc(-c3cc[nH]n3)c2)C(=O)Nc2c(SC)cc(C)nc2SC)cc1	–	< 0.1	81	–	–
CCCCCCCN(Cc1ccc(CC(C)(C)C)cc1)C(=O)Nc1ccc(F)cc1F [CL-277082]	–	5	–	–	–
